Measurements reported in ChEMBL document CHEMBL1671856, “Chemical target validation studies of aminopeptidase in malaria parasites using alpha-aminoalkylphosphonate and phosphonopeptide inhibitors” (Antimicrob Agents Chemother, 2008).
pIC50, pKi: −log10 of the molar value.

Tests used:
Plasmodium falciparum [1] = assay: Inhibition of alanyl aminopeptidase activity in Plasmodium falciparum 3D7 at 10 uM using Ala-AMC as a substrate by spectrophotometer
Outline: (§1)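 Cytosolic extract came from free parasites released from infected erythrocytes, then three freeze-thaw cycles and centrifugation at 12,000 x g, 4°C, 20 min. Extract (25 µg/ml final) was preincubated with 0.1 or 10 µM inhibitor in 50 mM Tris-Cl pH 8.0, with or without 1 mM CoCl2, for 15 min at 37°C. Leu-AMC or Ala-AMC (10 µM final) was added. AMC release was read over 30 min (ex 370/em 440 nm).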

[2] = target: T1, Leucine aminopeptidase (Plasmodium falciparum 3D7) (UniProt Q8IL11); assay: Inhibition of leucyl aminopeptidase activity in Plasmodium falciparum 3D7 at 10 uM using Leu-AMC as a substrate by spectrophotometer; outline: as §1
T1 sequence (whole entry): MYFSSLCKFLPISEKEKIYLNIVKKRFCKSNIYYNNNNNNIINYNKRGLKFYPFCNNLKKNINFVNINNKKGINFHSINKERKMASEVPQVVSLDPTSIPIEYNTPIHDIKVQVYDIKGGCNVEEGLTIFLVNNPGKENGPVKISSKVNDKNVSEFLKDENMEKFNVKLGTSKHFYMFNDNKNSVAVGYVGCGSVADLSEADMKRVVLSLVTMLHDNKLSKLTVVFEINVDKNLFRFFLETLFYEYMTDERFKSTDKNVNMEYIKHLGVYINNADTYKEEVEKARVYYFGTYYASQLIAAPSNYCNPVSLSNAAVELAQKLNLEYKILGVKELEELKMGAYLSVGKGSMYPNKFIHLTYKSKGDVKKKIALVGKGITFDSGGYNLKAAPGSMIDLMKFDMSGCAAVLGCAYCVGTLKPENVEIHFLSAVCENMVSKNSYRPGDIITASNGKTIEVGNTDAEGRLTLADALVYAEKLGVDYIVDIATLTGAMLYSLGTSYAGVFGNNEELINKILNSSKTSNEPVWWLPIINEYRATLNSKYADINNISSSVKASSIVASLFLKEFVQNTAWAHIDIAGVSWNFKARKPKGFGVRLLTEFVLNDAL

Plasmodium falciparum [3] = assay: Inhibition of alanyl aminopeptidase activity in Plasmodium falciparum 3D7 at 0.1 uM using Ala-AMC as a substrate by spectrophotometer; outline: as §1
[4] = target: T1, Leucine aminopeptidase (Plasmodium falciparum 3D7); assay: Inhibition of leucyl aminopeptidase activity in Plasmodium falciparum 3D7 at 0.1 uM using Leu-AMC as a substrate by spectrophotometer; outline: as §1
[5] = target: T1, Leucine aminopeptidase (Plasmodium falciparum 3D7); assay: Inhibition of leucyl aminopeptidase activity in Plasmodium falciparum 3D7 at 10 uM using Leu-AMC as a substrate by spectrophotometer in presence of 1 mM CoCl2
Plasmodium falciparum [6] = assay: Antimalarial activity against Plasmodium falciparum 3D7 infected in O-positive human erythrocytes after 72 hrs; format: functional, organism-based; details: 3D7, 72 h
Outline: (§2)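 Asynchronous asexual blood-stage P. falciparum 3D7 were cultured in O+ erythrocytes and exposed to compounds for 72 h. Growth was read by the spectrophotometric parasite lactate dehydrogenase absorbance assay. IC50 values were determined graphically from dose-response curves.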

[7] = target: T1, Leucine aminopeptidase (Plasmodium falciparum 3D7); assay: Inhibition of leucyl aminopeptidase activity in Plasmodium falciparum 3D7 at 0.1 uM using Leu-AMC as a substrate by spectrophotometer in presence of 1 mM CoCl2
Aminopeptidase N = target: T2, Aminopeptidase N (Sus scrofa, UniProt P15145); assay: Inhibition of pig kidney microsomal aminopeptidase N
T2 sequence (P15145 whole entry): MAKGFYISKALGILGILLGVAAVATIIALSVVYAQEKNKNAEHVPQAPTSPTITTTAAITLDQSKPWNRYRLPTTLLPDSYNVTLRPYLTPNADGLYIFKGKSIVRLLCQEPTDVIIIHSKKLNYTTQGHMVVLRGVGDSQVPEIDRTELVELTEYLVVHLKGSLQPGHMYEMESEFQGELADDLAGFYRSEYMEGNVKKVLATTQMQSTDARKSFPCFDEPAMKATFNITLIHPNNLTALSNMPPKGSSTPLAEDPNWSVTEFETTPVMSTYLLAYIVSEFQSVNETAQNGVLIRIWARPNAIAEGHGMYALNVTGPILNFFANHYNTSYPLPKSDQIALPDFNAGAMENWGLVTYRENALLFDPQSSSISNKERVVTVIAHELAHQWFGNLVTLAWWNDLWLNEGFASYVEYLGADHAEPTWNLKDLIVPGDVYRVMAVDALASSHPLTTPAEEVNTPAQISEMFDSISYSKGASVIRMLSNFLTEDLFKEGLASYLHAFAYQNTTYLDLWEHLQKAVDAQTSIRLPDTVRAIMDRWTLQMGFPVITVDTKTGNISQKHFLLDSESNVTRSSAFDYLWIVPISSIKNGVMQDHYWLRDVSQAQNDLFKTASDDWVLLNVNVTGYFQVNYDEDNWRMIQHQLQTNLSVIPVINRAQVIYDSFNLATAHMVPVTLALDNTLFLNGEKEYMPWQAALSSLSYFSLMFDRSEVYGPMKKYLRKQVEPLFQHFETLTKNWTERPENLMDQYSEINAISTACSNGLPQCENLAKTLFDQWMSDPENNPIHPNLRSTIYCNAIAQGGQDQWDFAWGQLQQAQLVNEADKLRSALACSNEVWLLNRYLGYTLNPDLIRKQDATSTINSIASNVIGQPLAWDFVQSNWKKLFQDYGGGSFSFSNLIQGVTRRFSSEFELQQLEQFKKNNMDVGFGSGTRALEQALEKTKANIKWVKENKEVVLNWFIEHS

[8] = Inhibition of porcine kidney leucyl aminopeptidase; parameters: species or system Sus scrofa
Plasmodium falciparum [9] = assay: Antimalarial activity against Plasmodium falciparum 3D7 infected in O-positive human erythrocytes assessed as growth inhibition by LDH assay; format: functional; outline: as §2
[10] = target: T1, Leucine aminopeptidase (Plasmodium falciparum 3D7); assay: Inhibition of leucyl aminopeptidase activity in Plasmodium falciparum 3D7 harboring tPfAP-M17 gene at 0.1 uM using Leu-AMC as a substrate by spectrophotometer in presence of 1 mM CoCl2

SMILES | inhibition [2] | pIC50 (Plasmodium falciparum [6]) | inhibition (INH) (Plasmodium falciparum [9]) | further results
CC(CCNC(=O)C(N)Cc1ccccc1)P(=O)(O)O (stereo unspecified) | 4% | 3.87 |  | inhibition at 10 µM (Plasmodium falciparum [1]): 0%; inhibition at 0.1 µM (Plasmodium falciparum [3]): 0%; inhibition [4]: 0%; inhibition [5]: 0%; inhibition [7]: 1%
N[C@@H](C1CCCCC1)P(=O)(O)O | 12% | 4.27 |  | pKi (Aminopeptidase N): 3.79; inhibition at 10 µM (Plasmodium falciparum [1]): 8%; inhibition at 0.1 µM (Plasmodium falciparum [3]): 2%; pKi [8]: 5.10; inhibition [4]: 0%; inhibition [5]: 67%; inhibition [7]: 50%
NC(c1ccc2ccccc2c1)C(O)P(=O)(O)O (stereo unspecified) | 17% | < 3.89 | 11% | 
CCC(CC)[C@H](N)P(=O)(O)O | 10% | < 3.59 | 15% | 
CC(C)C[C@H](N)[C@@H](N)P(=O)(O)O | 6% | < 3.59 | 14% | 
Cl.NC(Cc1ccccc1)C(=O)NCCC(O)P(=O)(O)O (stereo unspecified) | 9% | < 3.59 | 10% | 
CC(C)C(NC(=O)C(N)Cc1ccccc1)P(=O)(O)O (stereo unspecified) | 12% | < 3.59 | 7% | 
N[C@H](C1CCCCC1)P(=O)(O)O | 8% | < 3.59 | 7% | pKi (Aminopeptidase N): < 2.70; pKi [8]: 5.16
CCC(C)C(N)C(O)P(=O)(O)O (stereo unspecified) | 5% | < 3.59 | 1% | 
CCC(CC)[C@@H](N)P(=O)(O)O | 6% | < 3.59 | 0% | 
NC(c1ccccc1)C(O)P(=O)(O)O (stereo unspecified) | 5% | < 3.59 | 0% | 
CC(C)C[C@@H](N)P(=O)(O)O | 2% | < 3.59 | 1% | pKi (Aminopeptidase N): 4.28
NC(CCc1ccccc1)P(=O)(O)O (racemic) | 93% | 4.66 |  | inhibition at 10 µM (Plasmodium falciparum [1]): 95%; inhibition at 0.1 µM (Plasmodium falciparum [3]): 15%; pKi [8]: 6.85; inhibition [4]: 15%; inhibition [5]: 92%; inhibition [10]: 27%; inhibition [7]: 41%
NC(CCc1ccccc1)P(=O)(O)Oc1ccccc1 (racemic) | 90% | 4.60 |  | inhibition at 10 µM (Plasmodium falciparum [1]): 92%; inhibition at 0.1 µM (Plasmodium falciparum [3]): 12%; inhibition [4]: 8%; inhibition [5]: 73%; inhibition [7]: 19%
COc1ccc(C(N)P(=O)(O)O)cc1O (racemic) | 39% | 4.19 |  | inhibition at 10 µM (Plasmodium falciparum [1]): 43%; inhibition at 0.1 µM (Plasmodium falciparum [3]): 0%; inhibition [4]: 5%; inhibition [5]: 71%; inhibition [7]: 46%
NC(CC1CCCCC1)P(=O)(O)O (racemic) | 27% | 3.92 |  | pKi (Aminopeptidase N): 4.26; inhibition at 10 µM (Plasmodium falciparum [1]): 20%; inhibition at 0.1 µM (Plasmodium falciparum [3]): 0%; pKi [8]: 6.12; inhibition [4]: 3%; inhibition [5]: 69%; inhibition [7]: 21%
COc1ccc(C(N)P(=O)(O)O)cc1OC (racemic) | 71% | 4.28 |  | inhibition at 10 µM (Plasmodium falciparum [1]): 76%; inhibition at 0.1 µM (Plasmodium falciparum [3]): 0%; inhibition [4]: 6%; inhibition [5]: 70%; inhibition [7]: 20%
COc1ccc(C(N)P(=O)(O)O)cc1 (racemic) | 43% | 4.24 |  | inhibition at 10 µM (Plasmodium falciparum [1]): 52%; inhibition at 0.1 µM (Plasmodium falciparum [3]): 2%; inhibition [4]: 2%; inhibition [5]: 73%; inhibition [7]: 38%
NC(c1cccc(O)c1)P(=O)(O)O (racemic) | 6% | < 3.59 | 34% | 
NC(CC1CCCC1)P(=O)(O)O (racemic) | 37% | < 3.59 | 17% | 

SMILES | inhibition [2] | pIC50 (Plasmodium falciparum [6]) | inhibition (INH) (Plasmodium falciparum [9]) | further results
NC(c1ccc(O)cc1)P(=O)(O)O (racemic) | 8% | < 3.59 | 14% | 
NC(C1CCC1)P(=O)(O)O (racemic) | 6% | < 3.59 | 8% | 
NC(c1ccc(O)c(O)c1)P(=O)(O)O (racemic) | 7% | < 3.59 | 5% | 
NC(Cc1ccc(O)cc1)P(=O)(O)O (racemic) | 8% | < 3.59 | 1% | 
NC(C1CC1)P(=O)(O)O (racemic) | 6% | < 3.59 | 0% | 
CCC(C)C(N)P(=O)(O)O (stereo in doubt; D28) [listing 1 of 2 here] |  | < 3.59 | 22% | 
CCC(C)C(N)P(=O)(O)O (stereo in doubt; D28) [listing 2 of 2 here] | 9% |  |  | 
CCC(C)C(N)P(=O)(O)O (stereo in doubt; D29) [listing 1 of 2 here] |  |  | 0% | 
CCC(C)C(N)P(=O)(O)O (stereo in doubt; D29) [listing 2 of 2 here] | 9% |  |  | 
CCCC(C)C(N)P(=O)(O)O (stereo in doubt; D30) [listing 1 of 2 here] |  | < 3.59 | 14% | 
CCCC(C)C(N)P(=O)(O)O (stereo in doubt; D30) [listing 2 of 2 here] | 11% |  |  | 
CCCC(C)C(N)P(=O)(O)O (stereo in doubt; D31) [listing 1 of 2 here] |  |  | 2% | 
CCCC(C)C(N)P(=O)(O)O (stereo in doubt; D31) [listing 2 of 2 here] | 3% |  |  | 
CCCCC(CC)C(N)P(=O)(O)O (stereo in doubt; D32) [listing 1 of 2 here] |  |  | 0% | 
CCCCC(CC)C(N)P(=O)(O)O (stereo in doubt; D32) [listing 2 of 2 here] | 1% |  |  | 
CCCCC(CC)C(N)P(=O)(O)O (stereo in doubt; D33) [listing 1 of 2 here] |  | < 3.59 | 17% | 
CCCCC(CC)C(N)P(=O)(O)O (stereo in doubt; D33) [listing 2 of 2 here] | 11% |  |  | 
CC(C)C[C@H](N)P(=O)(O)O [LEUCINE PHOSPHONIC ACID] | 15% | < 3.89 | 30% | inhibition at 10 µM (Plasmodium falciparum [1]): 24%; inhibition at 0.1 µM (Plasmodium falciparum [3]): 0%; inhibition [4]: 0%; inhibition [5]: 52%; inhibition [7]: 9%
CC(C)C[C@H](NC(=O)[C@@H](O)[C@H](N)Cc1ccccc1)C(=O)O [UBENIMEX] | 98% |  |  | inhibition at 10 µM (Plasmodium falciparum [1]): 97%; inhibition at 0.1 µM (Plasmodium falciparum [3]): 29%; inhibition [4]: 33%; inhibition [5]: 93%; inhibition [10]: 47%; inhibition [7]: 6%
